Source: ChEMBL document CHEMBL4732225, “Identification of a new class of HBV capsid assembly modulator” (Bioorg Med Chem Lett, 2021)

Key:
[1] = Metabolic stability in human microsomes assessed as intrinsic clearance; type: ADME, Microsome
[2] = Ratio of drug level in liver to plasma in Sprague-Dawley rat at 5 mg/kg, po or 1.25 mg/kg, iv; type: ADME, organism-based; conditions: liver and plasma
Outline: (§1)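 Sprague-Dawley rats, n = 3. Oral dose 5 mg/kg in 70% PEG400 vehicle; IV dose 1.25 mg/kg in saline vehicle.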

[3] = Plasma clearance in Sprague-Dawley rat at 5 mg/kg, po or 1.25 mg/kg, iv; type: ADME, organism-based; outline: as §1
[4] = Volume of distribution at steady state in Sprague-Dawley rat at 5 mg/kg, po or 1.25 mg/kg, iv; type: ADME, organism-based; conditions: in vivo, read-out: Vdss; outline: as §1
[5] = Volume of distribution at steady state in Beagle dog at […], po or 1 mg/kg, iv; type: ADME, organism-based, Canis lupus familiaris; conditions: in vivo, dose 2.5 mg/kg, read-out: Vdss
[6] = Tmax in Beagle dog at […], po; type: ADME, organism-based, Canis lupus familiaris; conditions: in vivo, dose 2.5 mg/kg
[7] = Cmax in Sprague-Dawley rat at 5 mg/kg, po; type: ADME, organism-based; set-up: route oral, dose 5 mg/kg; conditions: in vivo; outline: as §1
[8] = Tmax in Sprague-Dawley rat at 5 mg/kg, po; type: ADME, organism-based; conditions: in vivo; outline: as §1
[9] = AUC (0 to infinity) in Sprague-Dawley rat at 5 mg/kg, po; type: ADME, organism-based; set-up: time infinity, route oral, dose 5 mg/kg; conditions: in vivo; outline: as §1
[10] = Cmax in Beagle dog at […], po; type: ADME, organism-based, Canis lupus familiaris; set-up: route oral, dose 2.5 mg/kg; conditions: in vivo
[11] = Oral bioavailability in Sprague-Dawley rat at 5 mg/kg; type: ADME, organism-based; conditions: in vivo; outline: as §1
[12] = Oral bioavailability in Beagle dog at […]; type: ADME, organism-based, Canis lupus familiaris; conditions: in vivo, dose 2.5 mg/kg
[13] = Half life in Sprague-Dawley rat at 5 mg/kg, po or 1.25 mg/kg, iv; type: ADME, organism-based; conditions: in vivo; outline: as §1
[14] = Half life in Beagle dog at […], po or 1 mg/kg, iv; type: ADME, organism-based, Canis lupus familiaris; conditions: in vivo, dose 2.5 mg/kg
[15] = AUC (0 to infinity) in Beagle dog at […], po; type: ADME, organism-based, Canis lupus familiaris; set-up: route oral, time infinity, dose 2.5 mg/kg; conditions: in vivo

| Structure (SMILES) | CLint scaled [1] [mL/min/kg] | further results |
| --- | --- | --- |
| C[C@H]1Cc2[nH]nc(-c3cscn3)c2CN1C(=O)Nc1ccc(F)c(Br)c1 | 24 |  |
| C[C@H]1Cc2[nH]nc(-c3cccs3)c2CN1C(=O)Nc1cccc(Cl)c1 | 17 |  |
| C[C@H]1Cc2[nH]nc(-c3cscn3)c2CN1C(=O)Nc1ccc(F)c(C#N)c1 | 13 | Kp [2]: 17; clearance [3]: 30.7 mL/min/kg; Vd [4]: 2.97 L/kg; Vd [5]: 3 L/kg; Tmax [6]: 1 h; Cmax [7]: 73 ng/mL; Tmax [8]: 6 h; AUC(0-inf) [9]: 1030 ng·h/mL; Cmax [10]: 472 ng/mL; bioavailability [11]: 38%; F [12]: 73%; half-life [13]: 2.28 h; half-life [14]: 2.17 h; AUC [15]: 1620 ng·h/mL |
| CC[C@H]1Cc2[nH]nc(-c3ccccc3)c2CN1C(=O)Nc1cccc(Cl)c1 | 22 |  |
| O=C(Nc1cccc(Cl)c1)N1CCc2[nH]nc(-c3nccs3)c2C1 | 53 |  |
| C[C@H]1Cc2[nH]nc(-c3cscn3)c2CN1C(=O)Nc1cccc(Cl)c1 | 20 |  |
| C[C@H]1Cc2[nH]nc(-c3cscn3)c2CN1C(=O)Nc1ccc(F)c(Cl)c1 | 21 |  |
| O=C(Nc1cccc(Cl)c1)N1CCc2[nH]nc(-c3cccs3)c2C1 | 356 |  |
| C[C@@H]1Cc2[nH]nc(-c3ccccc3)c2CN1C(=O)Nc1cccc(Cl)c1 | 43 |  |
| O=C(Nc1cccc(Cl)c1)N1CCc2[nH]nc(-c3cscn3)c2C1 | 33 |  |
| C[C@H]1Cc2[nH]nc(-c3cscn3)c2CN1C(=O)Nc1ccnc(Br)c1F | 12 |  |
| Cc1cc(NC(=O)N2Cc3c(-c4cscn4)n[nH]c3C[C@@H]2C)ccc1F | 14 |  |
| O=C(Nc1cccc(Cl)c1)N1CCc2[nH]nc(-c3ccsc3)c2C1 | 160 |  |
| C[C@H]1Cc2[nH]nc(-c3ccccc3)c2CN1C(=O)Nc1cccc(Cl)c1 | 15 |  |
| C[C@H]1Cc2c(c(-c3cccs3)nn2C)CN1C(=O)Nc1cccc(Cl)c1 | 146 |  |
| O=C(Nc1cccc(Cl)c1)N1CCc2[nH]nc(-c3cocn3)c2C1 | 50 |  |
